Laboratory results from ChEMBL document CHEMBL2057126, “Discovery of new inhibitors of Cdc25B dual specificity phosphatases by structure-based virtual screening” (J Med Chem, 2012).
Activity calls are given as the source filed them. The rule behind the calls is not given here.

Key:
[1] = target: T1, M-phase inducer phosphatase 1 (Homo sapiens) (UniProt P30304); test: (§1) Inhibition of recombinant phosphatase activity of Cdc25A catalytic domain expressed in Escherichia coli BL21(DE3) using OMFP as substrate at 100 uM after 15 mins by fluorimetric assay
T1 sequence (whole entry): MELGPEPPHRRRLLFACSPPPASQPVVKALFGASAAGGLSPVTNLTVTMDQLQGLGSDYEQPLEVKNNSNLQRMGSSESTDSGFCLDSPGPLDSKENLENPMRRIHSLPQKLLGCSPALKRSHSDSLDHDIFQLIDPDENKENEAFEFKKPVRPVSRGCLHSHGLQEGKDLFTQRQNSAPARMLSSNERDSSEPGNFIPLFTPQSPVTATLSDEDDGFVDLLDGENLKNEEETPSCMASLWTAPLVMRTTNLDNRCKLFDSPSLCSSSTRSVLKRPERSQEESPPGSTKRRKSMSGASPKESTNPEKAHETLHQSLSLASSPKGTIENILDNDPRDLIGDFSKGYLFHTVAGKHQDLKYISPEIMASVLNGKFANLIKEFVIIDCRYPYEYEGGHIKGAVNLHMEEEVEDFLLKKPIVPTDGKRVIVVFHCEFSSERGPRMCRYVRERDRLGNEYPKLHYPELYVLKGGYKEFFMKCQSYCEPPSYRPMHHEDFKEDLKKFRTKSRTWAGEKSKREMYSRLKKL

[2] = target: T2, M-phase inducer phosphatase 2 (Homo sapiens) (UniProt P30305); test: (§2) Inhibition of recombinant phosphatase activity of Cdc25B catalytic domain expressed in Escherichia coli BL21(DE3) using OMFP as substrate at 100 uM after 15 mins by fluorimetric assay
T2 sequence (whole entry): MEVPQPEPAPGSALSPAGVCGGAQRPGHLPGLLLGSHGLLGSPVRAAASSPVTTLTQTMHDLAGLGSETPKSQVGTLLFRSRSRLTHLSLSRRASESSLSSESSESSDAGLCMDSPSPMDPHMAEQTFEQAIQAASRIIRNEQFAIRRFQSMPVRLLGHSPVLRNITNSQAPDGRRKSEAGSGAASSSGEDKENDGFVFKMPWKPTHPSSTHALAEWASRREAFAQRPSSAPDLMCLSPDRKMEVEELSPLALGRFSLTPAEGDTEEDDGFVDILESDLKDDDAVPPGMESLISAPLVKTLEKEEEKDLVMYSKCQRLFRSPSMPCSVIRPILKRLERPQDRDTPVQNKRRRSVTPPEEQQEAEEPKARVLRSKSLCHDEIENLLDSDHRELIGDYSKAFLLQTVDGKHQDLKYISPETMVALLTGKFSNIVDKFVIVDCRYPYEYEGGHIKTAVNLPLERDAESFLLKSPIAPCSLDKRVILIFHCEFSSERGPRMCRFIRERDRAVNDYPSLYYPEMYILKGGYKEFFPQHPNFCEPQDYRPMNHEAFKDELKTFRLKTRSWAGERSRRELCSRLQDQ

[3] = target: T3, M-phase inducer phosphatase 3 (Homo sapiens) (UniProt P30307); test: (§3) Inhibition of recombinant phosphatase activity of Cdc25C catalytic domain expressed in Escherichia coli BL21(DE3) using OMFP as substrate at 100 uM after 15 mins by fluorimetric assay
T3 sequence (whole entry): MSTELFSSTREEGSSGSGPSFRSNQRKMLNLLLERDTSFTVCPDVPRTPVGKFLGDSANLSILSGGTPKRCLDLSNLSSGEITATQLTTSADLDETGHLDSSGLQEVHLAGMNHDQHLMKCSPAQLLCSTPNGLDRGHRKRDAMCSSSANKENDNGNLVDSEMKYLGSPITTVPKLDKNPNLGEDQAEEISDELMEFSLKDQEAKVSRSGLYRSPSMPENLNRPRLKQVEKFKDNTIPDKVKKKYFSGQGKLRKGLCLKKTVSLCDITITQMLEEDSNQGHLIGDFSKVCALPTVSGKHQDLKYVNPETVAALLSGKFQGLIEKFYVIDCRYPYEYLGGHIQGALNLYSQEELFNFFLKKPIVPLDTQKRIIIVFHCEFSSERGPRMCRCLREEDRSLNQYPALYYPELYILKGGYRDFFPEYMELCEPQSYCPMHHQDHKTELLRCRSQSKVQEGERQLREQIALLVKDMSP

[4] = target: T2, M-phase inducer phosphatase 2 (Homo sapiens); test: (§4) Inhibition of recombinant phosphatase activity of Cdc25B catalytic domain expressed in Escherichia coli BL21(DE3) using OMFP as substrate by spectrofluorimetric analysis
[5] = target: T4, M-phase inducer phosphatase 2 (Homo sapiens, UniProt P30305); test: as §4
T4 sequence (P30305 whole entry): T2 sequence (whole entry)

[6] = target: T5, M-phase inducer phosphatase 1 (Homo sapiens, UniProt P30304); test: Inhibition of recombinant phosphatase activity of Cdc25A catalytic domain expressed in Escherichia coli BL21(DE3) using OMFP as substrate by spectrofluorimetric analysis
T5 sequence (P30304 whole entry): T1 sequence (whole entry)
Outline: (§5)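 Purified recombinant Cdc25A catalytic domain; phosphatase activity measured as OMFP hydrolysis versus inhibitor concentration to derive IC50, with Ki calculated from kinetic measurements. Results are averages ± SD of three determinations.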

[7] = target: T5, M-phase inducer phosphatase 1; test: Inhibition of recombinant phosphatase activity of Cdc25A catalytic domain expressed in Escherichia coli BL21(DE3) using OMFP as substrate by Lineweaver-Burk plot analysis; outline: as §5
[8] = target: T4, M-phase inducer phosphatase 2; test: Competitive inhibition of recombinant phosphatase activity of Cdc25B catalytic domain expressed in Escherichia coli BL21(DE3) using OMFP as substrate by Lineweaver-Burk plot analysis
MCF7 [9] = test: Growth inhibition against human MCF7 cells expressing Cdc25A-C assessed as cell viability at 400 uM after 72 hrs by MTS assay; type: functional, cell-based
Outline: (§6)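 MCF-7 breast, PC-3 prostate and K562 leukaemia cells treated 72 h with inhibitor or DMSO vehicle control, then cell viability measured. Values are mean ± SD of three experiments; significance by Student's t test, p ≤ 0.05.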

PC-3 [10] = test: Growth inhibition against human PC3 cells expressing Cdc25A-C assessed as cell viability at 400 uM after 72 hrs by MTS assay; type: functional, cell-based; outline: as §6
K562 [11] = test: Growth inhibition against human K562 cells expressing Cdc25A-C assessed as cell viability at 400 uM after 72 hrs by MTS assay; type: functional, cell-based; outline: as §6
MCF7 [12] = test: Cell cycle arrest in human MCF7 cells assessed as accumulation at G2/M phase at 400 uM after 24 hrs by propidium iodide staining-based flow cytometry (reference value: 9.4 +/- 0.04%); type: functional
MCF7 [13] = test: Cell cycle arrest in human MCF7 cells assessed as accumulation at S phase at 400 uM after 24 hrs by propidium iodide staining-based flow cytometry (reference value: 9.35%); type: functional
MCF7 [14] = test: Cell cycle arrest in human MCF7 cells assessed as accumulation at G1 phase at 400 uM after 24 hrs by propidium iodide staining-based flow cytometry (reference value: 81.3 +/- 0.01%); type: functional
[15] = target: T2, M-phase inducer phosphatase 2 (Homo sapiens); test: Inhibition of Cdc25B in human K562 cells assessed as increase in Cdk1 phosphorylation at 400 uM after 24 hrs by Western blot analysis; type: cell-based
Outline: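 K562 cells treated 24 h with inhibitor or DMSO vehicle, lysed, and Western blotted with anti-phospho-Cdk1 (Y15) antibody; total Cdk1 detected as loading control.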

MCF7 [16] = test: Cell cycle arrest in human MCF7 cells assessed as accumulation at G1 phase at 400 uM after 48 hrs by propidium iodide staining-based flow cytometry (reference value: 64.5 +/- 0.02%); type: functional
MCF7 [17] = test: Cell cycle arrest in human MCF7 cells assessed as accumulation at S phase at 400 uM after 48 hrs by propidium iodide staining-based flow cytometry (reference value: 14.5 +/- 0.01%); type: functional
MCF7 [18] = test: Cell cycle arrest in human MCF7 cells assessed as accumulation at G2/M phase at 400 uM after 48 hrs by propidium iodide staining-based flow cytometry (reference value: 21 +/- 0.04%); type: functional
[19] = target: M-phase inducer phosphatase 1 (Homo sapiens) (UniProt P30304); test: as §1; remark: listed apart in the source
[20] = target: M-phase inducer phosphatase 2 (Homo sapiens) (UniProt P30305); test: as §2; remark: listed apart in the source
[21] = target: M-phase inducer phosphatase 3 (Homo sapiens) (UniProt P30307); test: as §3; remark: listed apart in the source
[22] = target: T2, M-phase inducer phosphatase 2 (Homo sapiens); test: Reversible inhibition of recombinant phosphatase activity of Cdc25B catalytic domain expressed in Escherichia coli BL21(DE3) assessed as residual activity of enzyme measured after 10 fold dilution at 100 uM preincubated for 20 mins
Outline: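 Cdc25B (0.5 μg) preincubated 20 min at room temperature with 100 μM inhibitor or DMSO vehicle, then diluted 10-fold. Residual phosphatase activity was read after adding OMFP substrate and expressed as percent of the untreated control. Mean ± SD of three determinations.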

MCF7 [23] = test: Growth inhibition against human MCF7 cells expressing Cdc25A-C assessed as cell viability at 20 uM after 72 hrs by MTS assay; type: functional, cell-based; outline: as §6
PC-3 [24] = test: Growth inhibition against human PC3 cells expressing Cdc25A-C assessed as cell viability at 20 uM after 72 hrs by MTS assay; type: functional, cell-based; outline: as §6
K562 [25] = test: Growth inhibition against human K562 cells expressing Cdc25A-C assessed as cell viability at 20 uM after 72 hrs by MTS assay; type: functional, cell-based; outline: as §6
K562 [26] = test: Increase of ROS level in human K562 cells expressing Cdc25A-C using H2DCFDA at 20 uM after 30 mins by flow cytometry; type: functional, cell-based
MCF7 [27] = test: Cell cycle arrest in human MCF7 cells assessed as accumulation at G1 phase at 20 uM after 24 hrs by propidium iodide staining-based flow cytometry (reference value: 81.3 +/- 0.01%); type: functional
MCF7 [28] = test: Cell cycle arrest in human MCF7 cells assessed as accumulation at G2/M phase at 20 uM after 24 hrs by propidium iodide staining-based flow cytometry (reference value: 9.4 +/- 0.04%); type: functional
MCF7 [29] = test: Cell cycle arrest in human MCF7 cells assessed as accumulation at S phase at 20 uM after 24 hrs by propidium iodide staining-based flow cytometry (reference value: 9.35%); type: functional
K562 [30] = test: Increase of ROS level in human K562 cells expressing Cdc25A-C using H2DCFDA at 20 uM after 30 mins by flow cytometry in presence of DTT; type: functional, cell-based
PC-3 [31] = test: Increase of ROS level in human PC3 cells expressing Cdc25A-C using H2DCFDA at 20 uM after 30 mins by flow cytometry; type: functional, cell-based
PC-3 [32] = test: Increase of ROS level in human PC3 cells expressing Cdc25A-C using H2DCFDA at 20 uM after 30 mins by flow cytometry in presence of DTT; type: functional, cell-based
MCF7 [33] = test: Cell cycle arrest in human MCF7 cells assessed as accumulation at G1 phase at 20 uM after 48 hrs by propidium iodide staining-based flow cytometry (reference value: 64.5 +/- 0.02%); type: functional
MCF7 [34] = test: Cell cycle arrest in human MCF7 cells assessed as accumulation at S phase at 20 uM after 48 hrs by propidium iodide staining-based flow cytometry (reference value: 14.5 +/- 0.01%); type: functional
MCF7 [35] = test: Cell cycle arrest in human MCF7 cells assessed as accumulation at G2/M phase at 20 uM after 48 hrs by propidium iodide staining-based flow cytometry (reference value: 21 +/- 0.04%); type: functional
[36] = target: T2, M-phase inducer phosphatase 2 (Homo sapiens); conditions: 400 uM
[37] = target: T2, M-phase inducer phosphatase 2 (Homo sapiens); conditions: K562, 20 uM
[38] = target: T2, M-phase inducer phosphatase 2 (Homo sapiens); test: Reversible inhibition of recombinant phosphatase activity of Cdc25B catalytic domain expressed in Escherichia coli BL21(DE3) assessed as residual activity of enzyme measured after 10 fold dilution at 100 uM preincubated for 20 mins

Compound | inhibition [1] | inhibition [2] | inhibition [3] | inhibition [4] | growth inhibition (GI) (MCF7 [9]) | growth inhibition (GI) (PC-3 [10]) | growth inhibition (GI) (K562 [11]) | Activity (MCF7 [12]) | Activity (MCF7 [13]) | Activity (MCF7 [14]) | inhibition [15] | Activity (MCF7 [16]) | Activity (MCF7 [17]) | Activity (MCF7 [18]) | further results
O=S(=O)(O)c1ccc(-c2nnc(-c3ccccn3)nc2-c2ccc(S(=O)(=O)O)o2)o1 | 41% | 53% | 35% | Dose-dependent effect | Active | Active | Active | 10% | 11.3% | 78.7% | Active | 95.4% | 1.8% | 2.9% | IC50 [5]: 173 µM; IC50 [6]: 110 µM; Ki [7]: 139 µM; Ki [8]: 159 µM
VANADATE |  |  |  |  |  |  |  |  |  |  |  |  |  |  | inhibition [19]: 77%; inhibition [20]: 91%; inhibition [21]: 90%
O=C(O)CCc1c2ccc(=O)c(O)c-2oc2c(O)c(O)ccc12 | 100% | 99% | 99% | Dose-dependent effect |  |  |  |  |  |  |  |  |  |  | inhibition [22]: Active; growth inhibition (GI) (MCF7 [23]): Active; growth inhibition (GI) (PC-3 [24]): Active; growth inhibition (GI) (K562 [25]): Active; Activity (K562 [26]): Active; Activity (MCF7 [27]): 68.8%; Activity (MCF7 [28]): 18.1%; Activity (MCF7 [29]): 13.1%; Activity (K562 [30]): inactive; Activity (PC-3 [31]): Active; Activity (PC-3 [32]): inactive; Activity (MCF7 [33]): 92.8%; Activity (MCF7 [34]): 2.6%; Activity (MCF7 [35]): 4.6%; inhibition [36]: Active; inhibition [37]: Active
COc1ccc(Cc2ccc3nc(O)cc(C)c3c2)cc1S(=O)(=O)O | 46% | 41% | 55% | Dose-dependent effect | Active | Active | Active | 5.6% | 3.3% | 91.1% | Active | 93.5% | 3.2% | 3.3% | inhibition [38]: Active
